In ChEMBL document CHEMBL1671763, “Nasal carriage of methicillin-resistant and methicillin-sensitive strains of Staphylococcus sciuri in the Indonesian population” (2010):

Legend:
Assay type in all cases: functional
[1] = system: Mammaliicoccus sciuri; test: Antimicrobial activity against mecA-deficient Staphylococcus sciuri assessed as resistant isolates
In short: (§1)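 Nasal S. sciuri isolates from the Indonesian population, grouped by presence of the S. aureus mecA and S. sciuri mecA genes. Susceptibility to the additional antibiotics was tested on the automated Vitek 2 system (AST-P549 card), and the number of resistant isolates in each group was counted.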

[2] = system: Mammaliicoccus sciuri; test: Antimicrobial activity against mecA-positive Staphylococcus sciuri assessed as resistant isolates; in short: as §1
[3] = system: Mammaliicoccus sciuri; test: Antimicrobial activity against mecA-positive Staphylococcus sciuri harboring staphylococcus aureus mecA gene assessed as resistant isolates; in short: as §1
[4] = system: Mammaliicoccus sciuri; test: Antimicrobial activity against mecA-deficient Staphylococcus sciuri harboring staphylococcus aureus mecA gene assessed as resistant isolates; in short: as §1

Compound	Activity [1] [%]	Activity [2] [%]	Activity [3] [%]	Activity [4] [%]
CC(=O)O[C@H]1C[C@@]2(C)[C@@H](C[C@@H](O)[C@H]3[C@@]4(C)CC[C@@H](O)[C@@H](C)[C@@H]4CC[C@@]32C)/C1=C(\CCC=C(C)C)C(=O)O [FUSIDIC ACID]	55.6	60	69.2	44.4
CCn1cc(C(=O)O)c(=O)c2cc(F)c(N3CCNCC3)cc21 [NORFLOXACIN]	0	0	15.4	66.7
CO[C@H]1/C=C/O[C@@]2(C)Oc3c(C)c(O)c4c(O)c(c(/C=N/N5CCN(C)CC5)c(O)c4c3C2=O)NC(=O)/C(C)=C\C=C\[C@H](C)[C@H](O)[C@@H](C)[C@@H](O)[C@@H](C)[C@H](OC(C)=O)[C@@H]1C [RIFAMPIN]	0	0	15.4	11.1
GENTAMICIN	0	0	38.5	55.5
CN[C@H](CC(C)C)C(=O)N[C@H]1C(=O)N[C@@H](CC(N)=O)C(=O)N[C@H]2C(=O)N[C@H]3C(=O)N[C@H](C(=O)N[C@H](C(=O)O)c4cc(O)cc(O)c4-c4cc3ccc4O)[C@H](O)c3ccc(c(Cl)c3)Oc3cc2cc(c3O[C@@H]2O[C@H](CO)[C@@H](O)[C@H](O)[C@H]2O[C@H]2C[C@](C)(N)[C@H](O)[C@H](C)O2)Oc2ccc(cc2Cl)[C@H]1O [VANCOMYCIN]	0	0	0	0
CN(C)[C@@H]1C(O)=C(C(N)=O)C(=O)[C@@]2(O)C(O)=C3C(=O)c4c(O)cccc4[C@@](C)(O)[C@H]3C[C@@H]12 [TETRACYCLINE]	11.1	5	46.2	77.8
CC[C@H]1OC(=O)[C@H](C)[C@@H](O[C@H]2C[C@@](C)(OC)[C@@H](O)[C@H](C)O2)[C@H](C)[C@@H](O[C@@H]2O[C@H](C)C[C@H](N(C)C)[C@H]2O)[C@](C)(O)C[C@@H](C)C(=O)[C@H](C)[C@@H](O)[C@]1(C)O [ERYTHROMYCIN]	0	0	23.1	33.3
